Data from ChEMBL document CHEMBL4342473, “Lead Optimization of Benzoxazolone Carboxamides as Orally Bioavailable and CNS Penetrant Acid Ceramidase Inhibitors” (J Med Chem, 2020).
Activity calls are given as the source filed them. The rule behind the calls is not given here.

Tests used:
[1] = Microsomal stability in mouse liver microsomes assessed as parent compound remaining at 4.6 uM preincubated for 15 mins followed by NADPH addition and measured after 60 mins by LC-MS/MS analysis; format: ADME, Microsome; conditions: read-out: Stability
How it was run: (§1)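 Mouse liver microsome stability; half-life and % parent remaining at 60 min; mean of at least two independent experiments, each in two technical replicates.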

[2] = biological target: T1, Acid ceramidase (Homo sapiens) (UniProt Q13510); test: Inhibition of human acid ceramidase expressed in HEK293 cells up to 10 uM using Rbm14-12 as substrate preincubated for 10 mins followed by substrate addition and measured after 3 hrs by fluorescence assay; format: cell-based
T1 sequence (whole entry): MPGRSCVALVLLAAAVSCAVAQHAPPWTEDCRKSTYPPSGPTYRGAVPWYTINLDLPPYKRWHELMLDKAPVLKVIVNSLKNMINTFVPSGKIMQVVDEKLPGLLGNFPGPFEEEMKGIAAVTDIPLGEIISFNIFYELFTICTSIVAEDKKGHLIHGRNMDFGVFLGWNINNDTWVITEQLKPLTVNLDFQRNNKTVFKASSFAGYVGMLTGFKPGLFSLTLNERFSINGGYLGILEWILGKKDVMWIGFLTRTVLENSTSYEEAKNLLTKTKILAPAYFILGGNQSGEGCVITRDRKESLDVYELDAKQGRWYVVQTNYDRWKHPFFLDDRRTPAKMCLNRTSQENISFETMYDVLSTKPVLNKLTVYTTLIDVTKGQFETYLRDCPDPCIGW

[3] = Half life in mouse liver microsomes at 4.6 uM preincubated for 15 mins followed by NADPH addition and measured up to 60 mins by LC-MS/MS analysis; format: ADME, Microsome; how it was run: as §1
[4] = biological target: T1, Acid ceramidase (Homo sapiens); test: Inhibition of human acid ceramidase expressed in HEK293 cells at 1 uM using Rbm14-12 as substrate preincubated for 10 mins followed by substrate addition and measured after 3 hrs by fluorescence assay; format: cell-based
[5] = biological target: T1, Acid ceramidase (Homo sapiens); test: Inhibition of human acid ceramidase expressed in HEK293 cells at 10 uM using Rbm14-12 as substrate preincubated for 10 mins followed by substrate addition and measured after 3 hrs by fluorescence assay; format: cell-based

Row | inhibition [2] | half-life at 4.6 µM [3] [min] | Structure (SMILES) | further results
1 | – | < 15 | O=C(NCCCCc1ccccc1)n1c2c(oc1=O)CCNC2 | –
2 | inactive | – | O=C1Cc2ccccc2N1C(=O)NCCCCc1ccccc1 | –
3 | – | < 15 | O=C(NCCCCc1ccccc1)n1c2c(oc1=O)CNCC2 | –

The remaining lines, values behind:

Row | Structure (SMILES) | inhibition [2] | half-life at 4.6 µM [3] [min] | further results
4 | CCCCCNC(=O)n1c(=O)oc2cc(C3CCN(C)CC3)ccc21 | – | – | remaining at 1 h, 4.6 µM [1]: 60%
5 | O=C1C(=O)N(C(=O)NCCCCc2ccccc2)c2ccccc21 | inactive | – | –
6 | CN1CCC(c2ccc3[nH]c(=O)oc3c2)CC1 | – | – | inhibition [4]: inactive; inhibition [5]: inactive
